Experimental data: ChEMBL document CHEMBL1122504, “Heterocyclic Quinones. 4. A new highly cytotoxic drug: 6,7-bis(1-aziridinyl)-5,8-quinazolinedione” (1983)

Legend:
Sarcoma-180 [1] = assay: Number of survivors of sarcoma 180 cell line on day 5/ number of treated mice at a dose of 1 ip injection of 20 mg/kg on Q01Dx01 treatment schedule; 10/10; type: functional, Mus musculus; settings: route intraperitoneal
P388 [2] = assay: Number of survivors of P388 lymphocytic leukemia cell line on day 5/ number of treated mice at a dose of 7po injection of 10 mg/kg on Q01Dx07 treatment schedule; 10/10; type: functional, Mus musculus
Sarcoma-180 [3] = assay: MST of treated animal over control when administered at a dose of 10 mg/kg intraperitoneally on Q01Dx01 treatment schedule in sarcoma 180 cell lines; type: functional, Mus musculus; settings: route intraperitoneal
Summary of the method: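 Sarcoma 180: Swiss mice inoculated ip with 10^6 cells on day 0, with single ip injection of drug in 0.15 M NaCl saline. Median survival time was recorded in days, with toxicity taken as survivors on day 5. T/C% = treated MST/control MST × 100; >125% is considered significant.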

B16 [4] = assay: Median survival time of […] melanocarcinoma cell line after a dose of 10 mg/kg administered intraperitoneally on Q01Dx01 treatment schedule; type: functional, Mus musculus; settings: route intraperitoneal
Summary of the method: (§1)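 B16 melanocarcinoma: C57Bl/6 mice implanted sc with cell suspension on day 0; single ip dose in 0.15 M NaCl saline given on day 1. Median survival time was recorded in days, with toxicity taken as survivors on day 5. T/C% = treated MST/control MST × 100; >125% is considered significant.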

P388 [5] = assay: Median survival time of P388 lymphocytic leukemia cell line after a dose of 2.5 mg/kg administered intraperitoneally on Q01Dx09 treatment schedule; type: functional, Mus musculus; settings: route intraperitoneal
Summary of the method: (§2)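 P388 leukaemia: DBA/2 mice inoculated with 10^6 cells on day 0; treatment began day 1 at the stated route and schedule. Drug was dissolved in 0.15 M NaCl saline. The read-out was median survival time (MST, days), with toxicity taken as survivors on day 5. T/C% = treated MST/control MST × 100; ≥125% is considered significant.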

Salmonella typhimurium [6] = assay: Mutagenesis test was performed at 10 uM concentration in Salmonella Typhimurium TA 98; type: functional, Salmonella enterica subsp. enterica serovar Typhimurium
Summary of the method: (§3)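 Salmonella typhimurium his auxotrophs TA98 and TA100 were tested by liquid suspension without metabolic activation. Overnight Oxoid nutrient broth cultures were subcultured, grown 2 h, then exposed to drug for 5 h. Cells were washed, resuspended to A650 2.50, and plated in top agar (0.6% agar, 0.6% NaCl). His+ revertants per plate were counted after 48 h at 37 °C; values are means of three assays.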

L1210 [7] = assay: MST of treated animal over control when administered at a dose of 2.5 mg/kg intraperitoneally on Q01Dx09 treatment schedule in L1210 cell lines; type: functional, Mus musculus; settings: route intraperitoneal
Summary of the method: (§4)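 L1210 leukaemia: DBA/2 mice inoculated ip with 10^5 cells on day 0, with ip drug in 0.15 M NaCl saline on the stated schedule. The read-out was median survival time in days, with toxicity taken as survivors on day 5. T/C% = treated MST/control MST × 100; >125% is considered significant.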

P388 [8] = assay: Median survival time of P388 lymphocytic leukemia cell line after a dose of 5 mg/kg administered intraperitoneally on Q01Dx05 treatment schedule; type: functional, Mus musculus; settings: route intraperitoneal; summary of the method: as §2
B16 [9] = assay: Number of survivors of B16 melanocarcinoma cell line on day 5/ number of treated mice at a dose of 1 ip injection of 2.5 mg/kg on Q01Dx01 treatment schedule; 10/10; type: functional, Mus musculus; settings: route intraperitoneal
B16 [10] = assay: MST of treated animal over control when administered at a dose of 10 mg/kg intraperitoneally on Q01Dx01 treatment schedule in B16 melanocarcinoma cell lines; type: functional, Mus musculus; settings: route intraperitoneal; summary of the method: as §1
B16 [11] = assay: Median survival time of […] melanocarcinoma cell line after a dose of 2.5 mg/kg administered intraperitoneally on Q01Dx01 treatment schedule; type: functional, Mus musculus; settings: route intraperitoneal; summary of the method: as §1
L1210 [12] = assay: MST of treated animal over control when administered at a dose of 10 mg/kg intraperitoneally on Q01Dx01 treatment schedule in L1210 cell lines; type: functional, Mus musculus; settings: route intraperitoneal; summary of the method: as §4
L1210 [13] = assay: MST of treated animal over control when administered at a dose of 15 mg/kg intraperitoneally on Q01Dx02 treatment schedule in L1210 cell lines; type: functional, Mus musculus; settings: route intraperitoneal; summary of the method: as §4
P388 [14] = assay: MST of treated animal over control when administered at a dose of 5 mg/kg intravenously on Q01Dx01 treatment schedule; type: functional, Mus musculus; settings: route intravenous; summary of the method: as §2
Salmonella typhimurium [15] = assay: Mutagenesis test was performed at 60 uM concentration in Salmonella Typhimurium TA 100; type: functional, Salmonella enterica subsp. enterica serovar Typhimurium; summary of the method: as §3
L1210 [16] = assay: Number of survivors of L1210 cell line on day 5/ number of treated mice at a dose of 9ip injection of 5 mg/kg on Q01Dx09 treatment schedule; 10/10; type: functional, Mus musculus
P388 [17] = assay: Median survival time of P388 lymphocytic leukemia cell line after a dose of 2.5 mg/kg administered intravenously on Q01Dx01 treatment schedule; type: functional, Mus musculus; settings: route intravenous; summary of the method: as §2
L1210 [18] = assay: Median survival time of L1210 cell line after a dose of 2.5 mg/kg administered intraperitoneally on Q01Dx09 treatment schedule; type: functional, Mus musculus; settings: route intraperitoneal; summary of the method: as §4
L1210 [19] = assay: Number of survivors of L1210 cell line on day 5/ number of treated mice at a dose of 5ip injection of 5 mg/kg on Q01Dx05 treatment schedule; 10/10; type: functional, Mus musculus
P388 [20] = assay: MST of treated animal over control when administered at a dose of 10 mg/kg intraperitoneally on Q01Dx01 treatment schedule; type: functional, Mus musculus; settings: route intraperitoneal; summary of the method: as §2
P388 [21] = assay: Number of survivors of P388 lymphocytic leukemia cell line on day 5/ number of treated mice at a dose of 1 i.p. injection of 10 mg/kg on Q01Dx01 treatment schedule; 10/10; type: functional, Mus musculus; settings: route intraperitoneal
L1210 [22] = assay: Median survival time of L1210 cell line after a dose of 5 mg/kg administered intraperitoneally on Q01Dx05 treatment schedule; type: functional, Mus musculus; settings: route intraperitoneal; summary of the method: as §4
P388 [23] = assay: MST of treated animal over control when administered at a dose of 20 mg/kg intraperitoneally on Q01Dx01 treatment schedule; type: functional, Mus musculus; settings: route intraperitoneal; summary of the method: as §2
L1210 [24] = assay: Number of survivors of L1210 cell line on day 5/ number of treated mice at a dose of 1 i.p. injection of 10 mg/kg on Q01Dx01 treatment schedule; 10/10; type: functional, Mus musculus; settings: route intraperitoneal
P388 [25] = assay: Median survival time of P388 lymphocytic leukemia cell line after a dose of 20 mg/kg administered perorally on Q01Dx07 treatment schedule; type: functional, Mus musculus; settings: route oral; summary of the method: as §2
P388 [26] = assay: Median survival time of P388 lymphocytic leukemia cell line after a dose of 5 mg/kg administered intravenously on Q01Dx01 treatment schedule; type: functional, Mus musculus; settings: route intravenous; summary of the method: as §2
P388 [27] = assay: Number of survivors of P388 lymphocytic leukemia cell line on day 5/ number of treated mice at a dose of 5 ip injection of 10 mg/kg on Q01Dx05 treatment schedule; 10/10; type: functional, Mus musculus; settings: route intraperitoneal
P388 [28] = assay: Median survival time of P388 lymphocytic leukemia cell line after a dose of 10 mg/kg administered intraperitoneally on Q01Dx01 treatment schedule; type: functional, Mus musculus; settings: route intraperitoneal; summary of the method: as §2
L1210 [29] = assay: Median survival time of L1210 cell line after a dose of 5 mg/kg administered intraperitoneally on Q01Dx09 treatment schedule; type: functional, Mus musculus; settings: route intraperitoneal; summary of the method: as §4
P388 [30] = assay: Number of survivors of P388 lymphocytic leukemia cell line on day 5/ number of treated mice at a dose of 7po injection of 20 mg/kg on Q01Dx07 treatment schedule; 10/10; type: functional, Mus musculus

What does the source list for `O=C1C(N2CC2)=C(N2CC2)C(=O)c2ncncc21`?
Toxicity Survivors (Sarcoma-180 [1]): 10; Toxicity Survivors (P388 [2]): 10; T/C (Sarcoma-180 [3]): 109%; MST (B16 [4]): 20.8 days; MST (P388 [5]): 10.4 days; Revertants/plate (Salmonella typhimurium [6]): 89; T/C (L1210 [7]): 109%; MST (P388 [8]): 10.4 days; Toxicity Survivors (B16 [9]): 10; T/C (B16 [10]): 91%; MST (B16 [11]): 15.7 days; T/C (L1210 [12]): 114%; T/C (L1210 [13]): 104%; T/C (P388 [14]): 103%; Revertants/plate (Salmonella typhimurium [15]): 501; Toxicity Survivors (L1210 [16]): 10; MST (P388 [17]): 10.4 days; MST (L1210 [18]): 9.1 days; Toxicity Survivors (L1210 [19]): 10; T/C (P388 [20]): 118%; Toxicity Survivors (P388 [21]): 10; MST (L1210 [22]): 9.1 days; T/C (P388 [23]): 134%; Toxicity Survivors (L1210 [24]): 10; MST (P388 [25]): 7.6 days; MST (P388 [26]): 10.4 days; Toxicity Survivors (P388 [27]): 10; MST (P388 [28]): 9.5 days; MST (L1210 [29]): 9.1 days; Toxicity Survivors (P388 [30]): 10
